FGF22 binding: shifts melting point of recombinant human FGF22 | actives 1.5% (n = 340,000) | recombinant FGF22 thermal shift, SYPRO orange fluorescence; percent of sucrose octasulfate shift, DMSO zero | Q9HCT0 | activity (Tm shift, normalised), % at 9.99 µM | AID 651658;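 active means mean Tm shift, scaled 0 neutral to 100 positive control, at about 1.3% or above, every replicate too, limit read from the data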
Target sequence (Q9HCT0 whole entry, looked up): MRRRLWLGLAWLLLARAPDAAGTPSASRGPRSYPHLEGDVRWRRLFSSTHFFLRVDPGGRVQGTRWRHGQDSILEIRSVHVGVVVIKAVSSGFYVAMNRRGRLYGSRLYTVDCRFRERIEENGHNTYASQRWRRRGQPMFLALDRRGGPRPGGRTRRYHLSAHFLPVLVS
S100A4 MyoIIA: S100A4-myosin IIA interaction inhibition; S100A4/TAMRA-MyoIIA peptide fluorescence polarization; inhibition, % at 10.7 µM; P26447; actives 0.14% (n = 360,000);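 active means mean inhibition of at least 70% across replicates, with every replicate also reaching that level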
Target sequence (P26447 whole entry, looked up): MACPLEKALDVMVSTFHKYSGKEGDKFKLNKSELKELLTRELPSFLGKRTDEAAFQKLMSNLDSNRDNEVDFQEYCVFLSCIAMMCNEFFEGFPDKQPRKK
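Assay system: human S100A4 monomer with TAMRA-labelled myosin IIA peptide / Buffer or medium: Calcium-containing HEPES buffer, pH 7.2 / Reagent: TAMRA-labelled myosin IIA heavy-chain peptide probe, 5 nM / Compound: one dose per compound / Timing: polarization read 5 min after assay mix addition, stable 5–60 min / Benchmarks: neutral control DMSO, positive control TFP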
HIV Env fusion: blocks HIV Env-driven cell-cell fusion; HeLa-JRFL Env/CEM21 cell fusion, luciferase; inhibition, % at 12.3 µM; actives 1.1% (n = 360,000); AID 651610;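 active means mean replicate inhibition score of at least 50 and every replicate individually at or above 50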;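 further: 0% = plate neutral controls and 100% = maraviroc near 300 nM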
F508del corr: CFTR F508del correction in bronchial cells; CFBE cells, YFP halide quenching; stimulated with forskolin plus potentiator P3; % fluorescence drop versus neutral controls; actives 0.36% (n = 350,000); activity (quench increase), % at 7.58 µM;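 active means mean added fluorescence quench of at least 8% versus neutral control, with both replicates also reaching 8%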;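 further: cells transiently co-express mutant CFTR-F508del with the halide-sensitive YFP; corrector assay measuring rescue of mutant channel to the surface after 24 h compound exposure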
E-sel inducer: induces E-selectin expression in human endothelial cells | HUVEC E-selectin immunofluorescence imaging; normalized: neutral wells 0, TNF-alpha wells 100 | activation, % at 7.58 µM | actives 0.37% (n = 260,000);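 active means mean E-selectin-positive cell signal at least 10% of the positive control, reached in at least 60% of replicates, without over 20% cell loss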
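Test system: HUVEC; input: 3,000 HUVEC/well; measured by: immunofluorescence imaging; read-out: % PE-positive cells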
Active calls of the source: *; [ ] = another dose, or the depositor's remark. Compounds with a hit are over-represented: about 2.7% of the library has one in this group of screens.

What do the screens show for `CCOC1=C2[C@@H](CN(S(=O)(=O)c3ccccc3C)[C@H]2c2ccc(Cl)cc2)[C@H]2C(=O)NC(=O)[C@H]2C1`?
FGF22 binding: -0.4; S100A4 MyoIIA: -0.4; HIV Env fusion: 79.0*; F508del corr: 2.7; E-sel inducer: 0.9

How did C[C@H](CO)N1C[C@H](C)[C@H](CN(C)Cc2ccc(Cl)c(Cl)c2)Oc2c(NS(=O)(=O)c3cn(C)cn3)cccc2C1=O do in these assays?
FGF22 binding: 0.0; S100A4 MyoIIA: 2.4; HIV Env fusion: 27.8[16.7 µM]; F508del corr: -2.4; E-sel inducer: 37.8*

How did COc1ccc(-c2ccc3c(c2)[C@@H]2[C@@H](CCN2C(=O)c2cccc(F)c2)[C@H](CO)N3C)cc1 do in these assays?
FGF22 binding: -0.2; S100A4 MyoIIA: -8.6; F508del corr: 2.5; E-sel inducer: 0.1

How did COc1ccccc1CCC(=O)N1CCC(n2nccc2NC(=O)CC(C)C)CC1 do in these assays?
FGF22 binding: 0.9; S100A4 MyoIIA: 1.2; HIV Env fusion: -2.8; F508del corr: -0.4; E-sel inducer: -0.1

Results for CO[C@H](CN(C)S(=O)(=O)c1ccc(Cl)cc1)[C@@H](C)CN([C@@H](C)CO)S(=O)(=O)c1cccc(Cl)c1 ?
FGF22 binding: 0.1; S100A4 MyoIIA: -0.1; HIV Env fusion: 77.2*[16.7 µM]; F508del corr: -0.4; E-sel inducer: 0.4

How did CC(=O)c1cccc(NC(=O)C2=CN3CCS(=O)(=O)N=C3C=C2)c1 do in these assays?
FGF22 binding: 0.0; S100A4 MyoIIA: 7.9; F508del corr: -2.9; E-sel inducer: 75.2*

Results for Cc1ccc(CNC(=O)C2CCCN(c3nc(C)cc(C)n3)C2)cc1 (stereo not given) ?
FGF22 binding: 43.4*; S100A4 MyoIIA: -1.9; HIV Env fusion: 2.4; F508del corr: -1.4; E-sel inducer: -1.4

Results for CC(C)Cc1cc(C(=O)NCCCN2CCOCC2)no1 ?
FGF22 binding: 0.2; S100A4 MyoIIA: 150.7*; HIV Env fusion: -5.0; F508del corr: 1.0; E-sel inducer: 0.1

How did CC(C)CNC(=O)c1ccccc1SCC(=O)NC12CC3CC(CC(C3)C1)C2 do in these assays?
HIV Env fusion: 64.0*

What do the screens show for `C[C@@H]1CN([C@@H](C)CO)C(=O)c2cccc(NS(=O)(=O)c3ccc(F)cc3)c2O[C@H]1CN(C)C(=O)Nc1ccc2c(c1)OCO2`?
FGF22 binding: 0.2; S100A4 MyoIIA: -9.8; HIV Env fusion: -41.6[16.7 µM]; F508del corr: 3.6; E-sel inducer: 1.8

How did O=C(CCCCCCCCC(=O)N/N=C/c1ccco1)N/N=C/c1ccco1 do in these assays?
FGF22 binding: 43.4*; S100A4 MyoIIA: 3.3; HIV Env fusion: 9.9; F508del corr: -2.6

Results for CO[C@@H]1CN(C)C(=O)c2cc(NC(C)=O)ccc2OC[C@H](C)N(CC2CC2)C[C@@H]1C ?
FGF22 binding: 0.0; S100A4 MyoIIA: 16.3; F508del corr: -0.5; E-sel inducer: -0.2

What do the screens show for `O=C(/C=C/c1cccc([N+](=O)[O-])c1)c1ccc([N+](=O)[O-])o1`?
FGF22 binding: 0.4; S100A4 MyoIIA: -6.6; HIV Env fusion: 55.8*; F508del corr: -0.4; E-sel inducer: -0.1

What do the screens show for `Cc1sc(NC(=O)CN2CCCC2)nc1-c1ccc2c(c1)CCN2C(=O)c1cccc(F)c1`?
FGF22 binding: 0.4; S100A4 MyoIIA: -4.3; HIV Env fusion: -1.3; F508del corr: -0.8

How did CO[C@@H]1CN(C)C(=O)c2cc(NC(=O)c3ccccc3)ccc2OC[C@H](C)NC[C@H]1C do in these assays?
FGF22 binding: -0.2; S100A4 MyoIIA: 2.7; HIV Env fusion: -2.2[16.7 µM]; F508del corr: -2.8; E-sel inducer: -0.1

Results for COc1ccccc1-c1cn(CC[C@@H]2CC[C@H](NC(=O)C3CC3)[C@@H](CO)O2)nn1 ?
FGF22 binding: -0.3; S100A4 MyoIIA: -2.7; HIV Env fusion: -4.1[16.7 µM]; F508del corr: -0.2; E-sel inducer: 0.1

What do the screens show for `Cc1ccc(S(=O)(=O)N[C@@H]2CCCN(Cc3cccc(OCCO)c3)C2)cc1`?
FGF22 binding: -0.8; S100A4 MyoIIA: -2.5; HIV Env fusion: -21.4[16.7 µM]; F508del corr: 3.3

Results for CC(C)(C)C(=O)Nc1nc2c(s1)COc1ccccc1-2 ?
FGF22 binding: 0.2; S100A4 MyoIIA: 6.1; HIV Env fusion: -17.1; F508del corr: -0.7; E-sel inducer: 0.2

What do the screens show for `O=C(C[C@H]1CC[C@H](NC(=O)c2ccncc2)[C@H](CO)O1)NCc1ccncn1`?
S100A4 MyoIIA: -8.2; F508del corr: -0.9; E-sel inducer: -0.5

What do the screens show for `C[C@H]1CN([C@@H](C)CO)C(=O)c2cccc(NC(=O)Nc3cccc4ccccc34)c2O[C@H]1CN(C)Cc1ccc(-c2ccccc2)cc1`?
HIV Env fusion: -9.7[16.7 µM]; F508del corr: 1.2; E-sel inducer: 89.7*

How did Cc1cc(Br)ccc1Nc1nc(N)nc(N)c1N=O do in these assays?
FGF22 binding: -0.4; S100A4 MyoIIA: 7.0; HIV Env fusion: 56.1*; F508del corr: -1.1; E-sel inducer: 0.1

What do the screens show for `Cc1cc(NC(=O)CSc2ccc3nnc(CCNS(=O)(=O)c4ccccc4)n3n2)no1`?
FGF22 binding: 43.8*; S100A4 MyoIIA: 2.6; HIV Env fusion: 3.2; F508del corr: 2.6

Results for Oc1cc(Nc2ccccc2)cc2cccnc12 ?
FGF22 binding: 0.0; S100A4 MyoIIA: -4.8; HIV Env fusion: 21.2; F508del corr: -1.4; E-sel inducer: -0.2

Results for COC(=O)C[C@@H]1CC[C@@H]2[C@H](COc3ccc(NC(=O)c4ccccc4)cc3C(=O)N2C)O1 ?
FGF22 binding: 0.0; S100A4 MyoIIA: 4.4; HIV Env fusion: -10.4[16.7 µM]; F508del corr: 1.7; E-sel inducer: 0.1

What do the screens show for `COc1ccc(-c2ccc3c(c2)[C@@H]2[C@@H](CCN2S(=O)(=O)c2ccc(OC)cc2)[C@H](CO)N3)cc1`?
FGF22 binding: 0.0; F508del corr: 4.3; E-sel inducer: 1.0

How did C[C@H](CO)N1C[C@H](C)[C@H](CN(C)CC2CC2)Oc2ccc(NC(=O)Nc3ccc4c(c3)OCO4)cc2CC1=O do in these assays?
FGF22 binding: 0.5; S100A4 MyoIIA: 4.1; HIV Env fusion: 65.2*[16.7 µM]; F508del corr: -2.3; E-sel inducer: -13.0

What do the screens show for `Cc1noc(C)c1S(=O)(=O)Nc1ccc2c(c1)C(=O)N([C@@H](C)CO)C[C@@H](C)[C@@H](CN(C)CC1CCCCC1)O2`?
FGF22 binding: 0.1; S100A4 MyoIIA: -3.2; HIV Env fusion: 0.7[16.7 µM]; F508del corr: 0.3; E-sel inducer: 0.7

How did C[C@H](CO)N1C[C@H](C)[C@H](CN(C)Cc2ccccc2)Oc2c(NC(=O)Nc3cccc4ccccc34)cccc2C1=O do in these assays?
FGF22 binding: -0.6; S100A4 MyoIIA: -3.4; HIV Env fusion: -13.5[16.7 µM]; F508del corr: -1.0; E-sel inducer: -0.3

Results for COc1ccc2c(c1)c(CC(=O)OCC(=O)O)c(C)n2C(=O)c1ccc(Cl)cc1 ?
FGF22 binding: 0.0; S100A4 MyoIIA: 1.3; HIV Env fusion: 24.5; F508del corr: 8.5*; E-sel inducer: 2.5

Results for COc1ccc(NC(=O)N(C)C[C@@H]2Oc3ccc(N(C)C)cc3CC(=O)N([C@@H](C)CO)C[C@@H]2C)cc1 ?
FGF22 binding: -0.2; S100A4 MyoIIA: 2.0; HIV Env fusion: 1.5[16.7 µM]; F508del corr: -0.1; E-sel inducer: 20.2

Results for O=C(c1cnccn1)N1CC(=O)N2[C@@H](CO)[C@H](c3ccc(C#CCC4CCCC4)cc3)[C@@H]2C1 ?
S100A4 MyoIIA: 14.5; F508del corr: 0.9; E-sel inducer: -0.5

Screening results: PubChem BioAssay, Broad Institute
